From PubChem BioAssay AID1738 (Vanderbilt High Throughput Screening Facility, 2009) come the findings set out here.

Inconclusive results are not listed. Activity calls are given as the source filed them.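 How the source made its calls: active means dose curve fitted or showing a partial trend in at least two of three replicates; inactive means fewer than two replicates fitted or trending.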

Usually EC50 stands for the concentration giving half of the maximal effect.

The subject of the assay is parental HEK293, Na-free buffer, Tl+ flux FluoZin2. The assay can be described thus: native HEK Tl+ uptake potency without sodium – HEK cells, counterscreen 3, counter-screen for KCC2 modulator project, dose response (AID 1738). A digest of the protocol: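 System: parental HEK cells loaded with FluoZin2-AM thallium-sensitive dye. Buffer or medium: Sodium-free N-methylglucamine chloride buffer, FluoZin2-AM at 0.5 µM. Also added: thallium stimulus, pH 7.3. Compound: 11-point threefold dilution series, top dose 30 µM. Technique: kinetic fluorescence, 480 nm excitation, 540 nm emission. Benchmarks: 2 mM bumetanide, positive.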

For `O=C1OC(c2ccc(O)cc2)(c2ccc(O)cc2)c2ccccc21`, the EC50 is 15400 nM (inactive).

`O=c1c2ccccc2[nH]c(=S)n1CCN1CCC(=C(c2ccc(F)cc2)c2ccc(F)cc2)CC1`: the EC50 is 4820 nM (inactive). In the case of `Fc1cccc(F)c1/C=N/NC(=S)Nc1cccnc1`, the EC50 is 8330 nM (inactive).

For `CCOc1cccc(C(=O)NC(=S)Nc2cccc(C)c2)c1`, the EC50 is 345 nM. For the compound `Cc1onc(-c2ccccc2Cl)c1C(=O)NC(=S)Nc1ccc(C(C)C)cc1`, the EC50 is 262 nM. With `COc1cc(NC(=S)NC(=O)c2ccco2)ccc1NC(=O)C(C)C`, the EC50 was 3630 nM (inactive). Turning to `Oc1ccccc1/C=N/Nc1nc2ccccc2o1`, the EC50 was 9460 nM (inactive).

For the compound `N=C1SCC(=O)N1c1ncc(Cc2cccc(Cl)c2)s1`, the EC50 was 4430 nM (inactive). As for `CNC(=O)C(=O)Nc1nc(C23CC4CC(CC(C4)C2)C3)cs1`, the EC50 was 61.1 nM. With `CC(C)c1ccc(OCC(=O)NNC(=O)c2cnccn2)cc1`, the EC50 is 16400 nM (inactive). With `COc1ccc(N2C(=S)N=C(Nc3cccc(C)c3)C23CCCCC3)cc1`, the EC50 was 920 nM.

For the compound `COC(=O)[C@@H](NC(=O)O[C@@H]1C(=O)c2ccc(OC)cc2O[C@H]1c1cccc(C(F)(F)F)c1)C(C)C`, the EC50 is 8160 nM (inactive). Consider `COc1ccccc1N1CCN(C(=S)NC(=O)/C=C/c2ccccc2)CC1`, for which the EC50 was 1140 nM (inactive). `NC(=S)N=Nc1c(O)n(Cc2ccccc2)c2ccccc12`: the EC50 is 71.9 nM (inactive). In the case of `O=C(NC(=S)Nc1nc(-c2cccc([N+](=O)[O-])c2)cs1)c1cc(Cl)ccc1Cl`, the EC50 is 22400 nM (inactive).
